Test results reported in publication PMC8434889 (Bioorganic Chemistry, 2021).

How the values were obtained:
[1] = system: Con A-induced T cell proliferation of murine splenocytes; assay: Con A-induced T-cell proliferation; type: cell-based, mouse; conditions: Mus musculus, T-cell, 48 h, read-out: Con A-induced T-cell proliferation IC50
Summary of the method: (§1)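 Splenocytes from 6–8-week-old female BALB/c mice, with erythrocytes lysed in NH4Cl/Tris buffer (pH 7.2), in RPMI 1640 with 10% FBS and penicillin/streptomycin. Cells at 5 × 10^5 in triplicate for 48 h with or without test compound (DMSO stock diluted in medium). Stimulation: ConA 1 μg/mL for T cells or LPS 10 μg/mL for B cells. [3H]thymidine 0.5 μCi/well pulse for 8 h, filter harvest, scintillation counting. IC50 from log(inhibitor)–normalized response nonlinear fit.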

[2] = in vitro; conditions: human
[3] = molecular target: SARS-Cov2 spike glycoprotein (Severe acute respiratory syndrome coronavirus 2, UniProt P0DTC2); assay: cell-based; type: cell-based, SARS-CoV-2
[4] = system: LPS-induced B cell proliferation of murine splenocytes; assay: LPS-induced B-cell proliferation; type: cell-based, mouse; conditions: Mus musculus, B-cell, 48 h, read-out: LPS-induced B-cell proliferation IC50
Summary of the method: as §1

[5] = Splenocytes cytotoxicity; type: cell-based; conditions: female, BALB/c, mouse, murine splenocytes
Summary of the method: (§2)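 MTT assay after 48 h culture in triplicate with or without test compound. Cells: 8 × 10^5 BALB/c splenocytes or 1 × 10^5 RAW264.7 cells. MTT reagent (5 mg/mL) added 4 h before end of culture; formazan dissolved in DMSO; absorbance at 570 nm. CC50 from log(inhibitor)–normalized response nonlinear fit.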

[6] = system: IL-6; assay: Con A-induced cytokine production in splenocytes, IL-6; type: cell-based; conditions: Mus musculus, Splenocyte, 48 h, read-out: IC50 IL-6
[7] = Cytotoxicity in RAW264.7 cell; type: cell-based; conditions: mouse, RAW264.7 macrophage cells
Summary of the method: as §2

[8] = system: IL-1β; assay: LPS-induced cytokine production in RAW264.7 cell, IL-1β; type: cell-based; conditions: Mus musculus, RAW264.7, 48 h, read-out: IL-1β IC50
Summary of the method: (§3)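 Murine RAW264.7 macrophages grown in DMEM with 10% FBS, 2 mM L-glutamine and penicillin/streptomycin at 37 °C, 5% CO2. Cells at 1 × 10^5 in triplicate with or without test compound, then LPS 10 μg/mL for 48 h. Supernatant IL-1β, IL-6 and TNF-α by ELISA. IC50 from log(inhibitor)–normalized response nonlinear fit.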

[9] = system: IL-17; assay: Con A-induced cytokine production in splenocytes, IL-17; type: cell-based; conditions: Mus musculus, Splenocyte, 48 h, read-out: IC50 IL-17
[10] = system: IL-1β; assay: LPS-induced cytokine production in splenocytes, IL-1β; type: cell-based; conditions: Mus musculus, Splenocyte, 48 h, read-out: IC50 IL-1β
[11] = system: IFN-γ; assay: Con A-induced cytokine production in splenocytes, IFN-γ; type: cell-based; conditions: Mus musculus, Splenocyte, 48 h, read-out: IC50 IFN-γ
[12] = system: IL-6; assay: LPS-induced cytokine production in splenocytes, IL-6; type: cell-based; conditions: Mus musculus, Splenocyte, 48 h, read-out: IC50 IL-6
[13] = system: TNF-α; assay: LPS-induced cytokine production in RAW264.7 cell, TNF-α; type: cell-based; conditions: Mus musculus, RAW264.7, 48 h, read-out: TNF-α IC50
Summary of the method: as §3

[14] = system: IL-6; assay: LPS-induced cytokine production in RAW264.7 cell, IL-6; type: cell-based; conditions: Mus musculus, RAW264.7, 48 h, read-out: IL-6 IC50
Summary of the method: as §3

[15] = system: Huh7 cell; conditions: read-out: Huh7 cell CC50; MTT, 2 days

| SMILES | IC50 [1] | CC50 [2] | EC50 [3] | IC50 [4] | CC50 at 48 h [5] | IC50 [6] | CC50 at 48 h [7] | IC50 [8] | 2019nCoV-S-HIV EC50 [3] | IC50 [9] | IC50 [10] | IC50 [11] | IC50 [12] | IC50 [13] | IC50 [14] | CC50 [15] |
| --- | --- | --- | --- | --- | --- | --- | --- | --- | --- | --- | --- | --- | --- | --- | --- | --- |
| CCN(CCCC(C)Nc1ccnc2cc(Cl)ccc12)CCNC12CC(N)(C1)C2 (centres unmarked) [Compound 6, N^1-(2-((4-((7-Chloroquinolin-4-yl)amino)pentyl)(ethyl)amino)ethyl)bicyclo[1.1.1]pentane-1,3-diamine] | 16.7 ± 0.34 µM | 24.9 µM | 40.5 µM | 15.2 ± 0.46 µM | 32.4 ± 6.22 µM | – | – | – | – | – | – | – | – | – | – | – |
| CCN(CCO)CCCC(C)Nc1ccnc2cc(Cl)ccc12 (centres unmarked) [Compound 2, hydroxychloroquine, reference compound] | 18.2 ± 1.45 µM | > 80 µM | > 80 µM | 14.2 ± 0.21 µM | 26.8 ± 2.81 µM | 5.78 ± 2.39 µM | 25.3 ± 4.38 µM | 3.51 ± 0.15 µM | ineffective | 0.62 ± 0.23 µM | 1.49 ± 0.32 µM | 0.44 ± 0.01 µM | 0.86 ± 0.57 µM | 10 ± 2.97 µM | 16.5 ± 0.55 µM | – |
| CCN(CCCC(C)Nc1ccnc2cc(Cl)ccc12)CCNC(=O)C(F)(F)C1CCN(C(=O)C2OC(OC)C3OC(C)(C)OC23)CC1 (centres unmarked) [Compound 11, N-(2-((4-((7-Chloroquinolin-4-yl)amino)pentyl)(ethyl)amino)ethyl)-2,2-difluoro-2-(1-(6-methoxy-2,2-dimethyltetrahydrofuro[3,4-d][1,3]dioxole-4-carbonyl)piperidin-4-yl)acetamide] | 2.49 ± 0.11 µM | – | 25.2 µM | 2.99 ± 0.73 µM | 11.24 ± 0.08 µM | 0.45 ± 0.18 µM | 47.71 ± 0.15 µM | 1.19 ± 0.41 µM | – | 0.17 ± 0.06 µM | 0.04 ± 0.03 µM | 0.35 ± 0.18 µM | 0.17 ± 0.11 µM | 4.41 ± 1.66 µM | 1.87 ± 0.44 µM | 16.9 µM |
| CCN(CCCC(C)Nc1ccnc2cc(Cl)ccc12)CCNC(=O)C(F)(F)C1CCN(CCOCCOC)CC1 (centres unmarked) [Compound 10, N-(2-((4-((7-Chloroquinolin-4-yl)amino)pentyl)(ethyl)amino)ethyl)-2,2-difluoro-2-(1-(2-(2-methoxyethoxy)ethyl)piperidin-4-yl)acetamide] | 4.27 ± 0.33 µM | – | 5.53 µM | 1.42 ± 0.15 µM | 8.1 ± 0.77 µM | 2.7 ± 1.16 µM | 125 ± 45.7 µM | 1.81 ± 0.83 µM | – | 0.25 ± 0.03 µM | 0.003 ± 0.002 µM | 0.61 ± 0.34 µM | 1.48 ± 0.81 µM | 24.4 ± 6.05 µM | 2.52 ± 0.36 µM | 5.75 µM |
| CCN(CCCC(C)Nc1ccnc2cc(Cl)ccc12)CCNC(=O)CCOCCOCCOCCOCCOCC(=O)Nc1ccc2c(c1)OC(F)(F)O2 (centres unmarked) [Compound 15, N^18-(2-((4-((7-Chloroquinolin-4-yl)amino)pentyl)(ethyl)amino)ethyl)-N1-(2,2-difluorobenzo[d][1,3]dioxol-5-yl)-3,6,9,12,15-pentaoxaoctadecanediamide] | 1.32 ± 0.06 µM | 21.7 µM | 20.4 µM | 1.44 ± 0.56 µM | 6.07 ± 0.4 µM | 0.47 ± 0.16 µM | – | 3.84 ± 1.25 µM | marginal potency | 1.76 ± 0.72 µM | 3.34 ± 0.62 µM | 1.67 ± 0.44 µM | 1.51 ± 0.53 µM | 10.7 ± 3.99 µM | 9.63 ± 3.75 µM | – |
